Source: ChEMBL document CHEMBL4513216, “Probing the Open Global Health Chemical Diversity Library for Multistage-Active Starting Points for Next-Generation Antimalarials” (ACS Infect Dis, 2020)

Assay: Toxicity liver stage against HepG2, at 10uM
Assay type: cell-based
Set-up: test concentration 10 uM, cell line HepG2-A16-CD81EGFP
Conditions: human, HepG2-A16-CD81EGFP cells; read-out: INHIBITION
Procedure, shortened: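 Uninfected HepG2-A16-CD81EGFP cells, 3 × 10^3 per well, 1536-well, plated on prespotted compound at 10 μM final, parasite-free screening media added to match infected plates; puromycin 10 μM positive, DMSO 0.5% negative; run in parallel with 48 h PbLuc assay at 37 °C, 5% CO2; viability by CellTiter-Glo luminescence, normalized to controls.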

SMILES | cytotoxicity at 10 µM
O=C(NCc1cccnc1)c1cn(CCc2ccccc2)nn1 | 4.39%
Cc1c(C)n2c(SCC(=O)N3CCCCCC3)nnc2[nH]c1=O | 0.0868%
Cc1cc2nc(CN(C)c3ccccc3)cc(=O)n2o1 | 0.719%
Cc1cccc2c1nc1n2[C@@H](CNC(=O)CCC(=O)O)COC1 | -4.83%
O=C(C1CC1)N1C[C@@H](F)[C@@H](OCc2nc3ccccc3o2)C1 | -1.94%
CC(C)NC(=O)NC[C@H]1C[C@@H]2CCN1C[C@@H]2CN(C)c1ccccc1 | 1.95%
Cc1ccc2cccc(Oc3nc(C)c(C(=O)O)s3)c2n1 | 6.39%
CC(C)CC1SCC(=O)Nc2c1cnn2-c1ccccc1F (centres undefined) | -8.62%
Cc1c(C2SCC(=O)Nc3c2c(O)nn3C(C)C)cnn1C (centres undefined) | 2.39%
CCN1CCCC1CNC(=O)Cc1c(C)n[nH]c1-c1ccc(OC)cc1 (centres undefined) | -3.72%
CC(C)N1CCC(c2ccnc3c(C(=O)N4CCOCC4)ncn23)CC1 | -5.89%
O=C1CCCN1Cc1nnn2c1CN(c1ncccn1)CCC2 | -0.0499%
CN(C)C(=O)N1CCc2c(nnn2C)C1COCC1CC1 (centres undefined) | 12.6%
Cc1noc([C@H]2COC[C@H]3CN(C(=O)Cc4ccccc4F)C[C@H]32)n1 | -8.52%
CN(C)C(=O)C1OC2(CCN(C(=O)c3ccco3)CC2)c2ccccc21 (centres undefined) | 4.93%
O=c1cc(Cn2cncn2)nc2n1CCCN(Cc1ccsc1)C2 | -0.123%
O=C(c1cscn1)N1C[C@@H]2C[C@@H](c3nnc(C4CC4)o3)O[C@@H]2C1 | -16.9%
Cc1nc2c(N3CCN(CCO)CC3)nc(N)nc2n1C | -10.8%
CCn1nc(C)c2ncnc(NCCCn3ccnc3)c21 | 10.3%
COc1cc(-c2n[nH]c(CC#N)n2)cc(OC)c1OC | -175%
CCc1nnc(Nc2cc(C)nc(C3CN(C(=O)C(C)C)CCO3)c2)s1 (centres undefined) | 7.25%
COCCN1CCCC(c2nccnc2-c2cccc(Cl)c2)C1 (centres undefined) | 3.99%

SMILES | cytotoxicity at 10 µM
Cn1nccc1-c1cccc(CC2CCN(S(C)(=O)=O)C2)n1 (centres undefined) | 4.54%
CCCN(CCO)S(=O)(=O)c1ccc2[nH]c(=O)[nH]c2c1 | -0.24%
CN(C)S(=O)(=O)N1CCOC(c2cccc(-c3cncnc3)n2)C1 (centres undefined) | 3.71%
CNC(=O)C1(Cc2cc(C(C)C)no2)CCN(Cc2cccnc2)C1 (centres undefined) | 4.61%
CS(=O)(=O)N1CCCC(Cc2ccnc(Nc3ccccn3)c2)C1 (centres undefined) | 5.46%
Cc1cc(C2CCCN(S(=O)(=O)c3cn(C)cn3)C2)ccn1 (centres undefined) | 3.42%
O=C(O)c1ccccc1-n1cnc(CN2CCc3ccccc3C2)c1 | 13.6%
CN(C)Cc1ccccc1Cn1cncc1-c1cnn(C)c1 | 6.16%
CCn1cc(C(=O)NCCc2nc(-c3ccc(C)cc3)n[nH]2)c(C)n1 | 9.03%
Cc1cc(C)nc(C2CCCN2C(=O)c2cnco2)n1 (centres undefined) | -1.45%
CN1CCCC(c2cccc(CCC(=O)NCC3(C)COC3)n2)C1 (centres undefined) | -8.24%
CNc1ncccc1CN1CCCCC1c1cc(C)n2ccnc2n1 (centres undefined) | -2.17%
COc1cc(OC)cc(-c2cc(N)on2)c1 | 7.79%
Fc1ccc(-c2noc(C3COCCO3)n2)cc1F (centres undefined) | -1.21%
COC(=O)N1CCCN(Cn2nc(C)c(Br)c2C)CC1 | 8.38%
Cc1noc(CNc2ccccc2CC(=O)N(C)C)n1 | 2.69%
Fc1cccc2c1CCC2NCc1cnc(N2CCOCC2)nc1 (centres undefined) | 5.42%
CC(C)c1ccc(O)c(C(=O)NCc2cc[nH]n2)c1 | -1.49%
CC(C(=O)Nc1cnn(CC(N)=O)c1)c1ccc(Cl)s1 (centres undefined) | 10.9%
CC(C)N(C)S(=O)(=O)N(C)Cc1cnn(C)c1 | 7.2%
Cc1cc(C(=O)Nc2ccc3c(ccn3CCN3CCOCC3)c2)on1 | 4.29%
CC1CCC(NC(=O)CNC2(c3ccc(Br)cc3)CCOCC2)CC1 (centres undefined) | 3.46%

SMILES | cytotoxicity at 10 µM
CCCN(C)C(=O)Nc1ccc(C(=O)NCCC(=O)OC)cc1 | 6.62%
Cc1cnn(CC2CCCN2CC(=O)Nc2nncs2)c1 (centres undefined) | -2.03%
Cc1ccc(-c2nc(CN3CCOC(Cn4cncn4)C3)cs2)o1 (centres undefined) | 4.5%
COc1cc(C(=O)NS(=O)(=O)c2cncc(Br)c2)ccc1C | -2.45%
Cc1ccc(C(=O)NCCCN(C)S(C)(=O)=O)cc1-n1cccc1 | -8.71%
Cc1ccc(C(=O)N2CCCC2c2nnc3n2CCCCC3)s1 (centres undefined) | -0.208%
Cc1nn(CC(C)C)c(N(C)C)c1CNCCC(=O)NC(C)C | 7.45%
Fc1ccc(OCCCN2CC(n3cccn3)C2)cc1 | 2.16%
CC(C)NC(=O)CN1CCSC2(CCCCC2)C1 | -13.7%
CCn1c(C)nnc1Sc1nn2cc(C)nc2s1 | -1.99%
N#Cc1ccc(OC2CCN(CC(=O)NCC3CCCO3)CC2)cc1 (centres undefined) | 34.8%
COCCC1(CNC(=O)NCC2CCC2)CCC1 | -10.1%
Cn1nccc1C(=O)NC(C)(C)c1noc(C(C)(C)C)n1 | 8.22%
Cc1nn(C)cc1CN(C)Cc1cc2c(cc1OC(F)F)OCO2 | -3.53%
CSCC(=O)N1CCCC1c1noc(C2CC2)n1 (centres undefined) | 17%
NC(=O)CN1CCC(NC(=O)c2ccn(-c3cccc(F)c3)n2)CC1 | 13.4%
CC(=O)N1CC[C@H]2N(C)CC[C@@]2(C(=O)Nc2cccnc2)CC1 | -111%
Cc1ncncc1-c1ccnc(N)n1 | -7.22%
Cc1nccc(N2C[C@@H](CN3CCCC3)[C@@H](CO)C2)n1 | -3%
CC(C)n1ccnc1C1CCN(C(=O)c2ccccn2)CC1 | -2.85%
Cc1ncc(C)c(N2CCC(Cc3ccc(Cl)cc3)(C(=O)O)CC2)n1 | -6.28%
CCc1nc2ccccc2n1C(CC)C(=O)N(C)Cc1nc(C)c[nH]1 (centres undefined) | -2.53%

SMILES | cytotoxicity at 10 µM
Cc1nccn1Cc1nnc(C2CCCN(c3ncccc3F)C2)n1C (centres undefined) | -4.93%
CCc1ccc(C(=O)N2CC[C@](C)(O)[C@H](C)C2)[nH]1 | 2.27%
CCn1cc(-c2cc(C(=O)N3CCOCC3)c3cc(Cl)ccc3n2)cn1 | -1.53%
CCn1cc(C(=O)NCCN2CCCc3ccccc32)c(C)n1 | 4.23%
Cc1nnc(CNC(=O)CC2CCc3ccccc32)o1 (centres undefined) | 1.58%
O=C(NCc1ccc2c(c1)CCCO2)C1CNCCO1 (centres undefined) | -7.49%
COCc1noc(CCNc2nc(CC3CC3)nc3c2CCNCC3)n1 | -4.1%
CCc1cc(N2CC(N3CCCCC3C)C2)n2nccc2n1 (centres undefined) | -4.85%
COCC(=O)N1C[C@H]2CNC[C@@]2(C(=O)NCc2cccc3[nH]ccc23)C1 | 6.65%
CCc1cccc(NC(=O)CCC(=O)N(C)Cc2nc(C)c[nH]2)c1 | -1.92%
CCCC(C)NCc1cnc(-c2cccc(C)c2)nc1 (centres undefined) | -11.7%
CS(=O)(=O)N1CCc2[nH]cnc2C12CCN(C(=O)c1ccccc1)CC2 | -2.66%
Cc1nc(-c2ccncc2)ncc1C(C)NC(=O)CN1CCCC1=O (centres undefined) | 1.74%
CCCc1nnc(NCCc2noc(C3CCC3)n2)o1 | -8.22%
CN1CCC(Oc2ccc(-n3ccnc3-c3nccn3C)cc2)CC1 | -7.41%
CN(C)CC(c1ccccc1)N(C)C(=O)c1cccc(NCC(=O)O)c1 (centres undefined) | 3.7%
Cc1cc(Cc2ccc(S(=O)(=O)N3CCSCC3)cc2)c(=O)[nH]n1 | -10%
Cc1cc(C(=O)N2CCCC(c3nccn3Cc3cscn3)C2)on1 (centres undefined) | -1.32%
COc1cccc2c1OCC(C(=O)N1CCC(N3CCOC3=O)CC1)C2 (centres undefined) | -19.7%
CN(C)C(=O)N1CCN(C(=O)C(c2ccccc2F)N(C)C)CC1 (centres undefined) | -0.665%
CCn1cc(S(=O)(=O)N(C)Cc2c(Br)cnn2CC)c(C)n1 | 3.3%
Cc1nc(-c2ccc(C(=O)O)cc2)cc(C2CCN(C(C)C)C2)n1 (centres undefined) | 6.62%

SMILES | cytotoxicity at 10 µM
Cc1noc(C(C)N2CCN(CCOCC(F)(F)F)CC2)n1 (centres undefined) | -1.4%
Cc1csc(N2CCN(CC(=O)Nc3cc(C)nn3C)CC2C)n1 (centres undefined) | -10.2%
Cc1ccc(CC(=O)N2CCc3nnc(N(C)C)cc3C2)s1 | -9.01%
COc1ccc(NC(=O)N(CC2CCOC2)C2CC2)cn1 (centres undefined) | -6.95%
Cc1cc(C)n(-c2ccc(CNCc3ccc(F)c(F)c3)cn2)n1 | -8.77%
Cc1cc(C)n(C2CCCN(C(=O)c3c[nH]c(=O)c(Cl)c3)C2)n1 (centres undefined) | -5.03%
CN(Cc1cnn(C)c1)C(=O)NCc1csc(Br)c1 | 0.568%
c1cnc(-c2nc(CN3CCC(c4ccn[nH]4)CC3)cs2)nc1 | -2.97%
O=C(NCc1ccco1)C1CCCN1Cc1nc(-c2ccco2)no1 (centres undefined) | -6.46%
CCc1ncc(C(=O)N2CCOCC2c2c(C)n[nH]c2C)s1 (centres undefined) | -5.61%
Cc1noc(C)c1CN(C)C(=O)NC1CCN(c2ncccn2)CC1 | -19.1%
CC(C)c1cc(NC(=O)CN2CCc3ccccc3C2)on1 | -4.89%
CN(C)CCN1C[C@@H]2CN(C(=O)C3CCOC3)C[C@@H]2C1=O (some centres undefined) | -5.18%
O=C([C@@H]1COC[C@H]2CN(CC3CC3)C[C@H]21)N1CCC(F)CC1 | 9.29%
O=C(NCc1ccccn1)[C@]12COC[C@H]1CN(C1CCC1)C2 | -6.82%
CN(C)C(=O)COC[C@@]12CCC[C@@H]1CN(C1CCC1)C2 | -1.25%
COc1ccc(CN2CC[C@H]3CO[C@H](CNC(=O)N(C)C)[C@H]3C2)cc1 | 1.07%
c1cncc(CN2CCCC3(COCCN(c4cnccn4)C3)C2)c1 (centres undefined) | -0.0653%
O=C(Nc1cccnc1)[C@@H]1CCO[C@@H]2CCN(Cc3cccnc3)C[C@@H]21 | 4.78%
CNc1nc(C(=O)N2C[C@@H]3CC[C@H]2CN(C2CCOCC2)C3)cs1 | 4.84%
CS(=O)(=O)N1C[C@H]2CC[C@@H](C1)N(CCC(=O)NCc1ccco1)C2 | -17.9%
